Measurements as given in publication PMC3210412 (Biochemical pharmacology, 2011).

Experiments:
ERα [1] = target: T1, ERα (Homo sapiens, UniProt P03372); conditions: concentrations up to 2.5 μM; U2OS, HeLa or WAR5 prostate cancer cells transfected with ERα; cited from earlier work
T1 sequence (P03372 1-595): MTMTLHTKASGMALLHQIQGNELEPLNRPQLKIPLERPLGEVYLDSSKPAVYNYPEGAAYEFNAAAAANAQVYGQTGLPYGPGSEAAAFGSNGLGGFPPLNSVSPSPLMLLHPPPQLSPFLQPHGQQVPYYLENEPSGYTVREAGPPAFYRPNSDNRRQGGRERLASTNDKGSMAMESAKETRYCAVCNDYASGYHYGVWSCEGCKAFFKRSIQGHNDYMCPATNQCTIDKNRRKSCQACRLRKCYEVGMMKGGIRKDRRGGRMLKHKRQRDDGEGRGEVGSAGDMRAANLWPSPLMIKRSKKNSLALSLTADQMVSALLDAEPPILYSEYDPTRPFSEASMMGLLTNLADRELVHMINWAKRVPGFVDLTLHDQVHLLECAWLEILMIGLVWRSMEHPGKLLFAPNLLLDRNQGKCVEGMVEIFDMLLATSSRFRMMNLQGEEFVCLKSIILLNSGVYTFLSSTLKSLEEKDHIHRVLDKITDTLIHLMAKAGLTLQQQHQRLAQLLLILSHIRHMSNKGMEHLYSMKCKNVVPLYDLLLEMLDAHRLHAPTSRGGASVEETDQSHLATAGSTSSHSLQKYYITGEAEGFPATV

C3 (ERβ target gene) = experiment: qPCR of ERβ target gene C3 in Hs578T-ERβ cells; type: cell-based; conditions: 50 ng/mL Dox 48 hr, ligand 24 hr; cosmosiin 1 μM
Method in brief: (§1)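 Cells were hormone-depleted for 3 days in phenol red-free DMEM/F12 + 10% charcoal-stripped FBS, split into 5% stripped serum, and induced with 50 ng/mL Dox for 48 hr. They were then treated with Dox plus test compound or 0.1% DMSO vehicle for 24 hr. Total RNA was extracted and assayed by qRT-PCR: ITGA6 in Hs578T-ERα cells, C3 and JAG1 in Hs578T-ERβ cells. There were three biological replicates, with two-tailed t-tests against control.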

JAG1 (ERβ target gene) = experiment: qPCR of ERβ target gene JAG1 in Hs578T-ERβ cells; type: cell-based; conditions: for JAG1 repression in Hs578T-ERβ cells: 50 ng/mL Dox 48 hr, ligand 24 hr; for JAG1 repression compared to E2, DPN or 1 μM liquiritigenin: 100 nM liquiritigenin, 1 μM cosmosiin
Method in brief: as §1

ITGA6 (ERα target gene) = experiment: qPCR of ERα target gene ITGA6 in Hs578T-ERα cells; type: cell-based; conditions: for ITGA6 expression in Hs578T-ERα cells at 1 μM: 1 μM ligand, 24 hr; for ITGA6 expression in Hs578T-ERα cells: ligand 24 hr, DPN 10 nM, liquiritigenin 100 nM
Method in brief: as §1

FLuc reporter transcript = experiment: RT-PCR of firefly luciferase; type: cell-based; conditions: 1 μM cosmosiin vs 1 nM E2, 4 and 24 hr; both cell lines
ERα [2] = target: T1, ERα; experiment: Competitive ligand binding assay; conditions: read-out: IC50 ERα, unpublished data
ERα [3] = target: T1, ERα; experiment: Luciferase reporter assay in Hs578T-ERαLuc cells; type: cell-based; conditions: for luciferase induction in Hs578T-ERαLuc (in words): b31: 10 nM DPN or PPT, 24 hr
ERβ [4] = target: T2, ERβ (Homo sapiens, UniProt Q92731); experiment: Competitive ligand binding assay
ERα/β and ERβ/β dimers = experiment: BRET dimerization assays; type: cell-based; conditions: unpublished data
ERβ [5] = target: T2, ERβ; experiment: Luciferase reporter assay in Hs578T-ERβLuc cells; type: cell-based; conditions: for luciferase induction in Hs578T-ERβLuc (in words): b31: 10 nM DPN or PPT, 24 hr, cosmosiin up to 10 μM
[6] = cited from earlier work
ERα [7] = target: T1, ERα; conditions: cited from earlier work
ERβ [8] = target: T2, ERβ; conditions: cited from earlier work
ERα [9] = target: T1, ERα; conditions: cited from earlier work; remark: listed apart in the source
ERβ [10] = target: T2, ERβ; experiment: pGL4.3xERE reporter in HEK293 cells transfected with full length ERβ; type: cell-based; conditions: 1 nM E2, 24 hr
T47D-KBLuc cells = conditions: read-out: EC50, T47D-KBLuc cells; approximate; cited from earlier work

T2 sequence (Q92731 whole entry): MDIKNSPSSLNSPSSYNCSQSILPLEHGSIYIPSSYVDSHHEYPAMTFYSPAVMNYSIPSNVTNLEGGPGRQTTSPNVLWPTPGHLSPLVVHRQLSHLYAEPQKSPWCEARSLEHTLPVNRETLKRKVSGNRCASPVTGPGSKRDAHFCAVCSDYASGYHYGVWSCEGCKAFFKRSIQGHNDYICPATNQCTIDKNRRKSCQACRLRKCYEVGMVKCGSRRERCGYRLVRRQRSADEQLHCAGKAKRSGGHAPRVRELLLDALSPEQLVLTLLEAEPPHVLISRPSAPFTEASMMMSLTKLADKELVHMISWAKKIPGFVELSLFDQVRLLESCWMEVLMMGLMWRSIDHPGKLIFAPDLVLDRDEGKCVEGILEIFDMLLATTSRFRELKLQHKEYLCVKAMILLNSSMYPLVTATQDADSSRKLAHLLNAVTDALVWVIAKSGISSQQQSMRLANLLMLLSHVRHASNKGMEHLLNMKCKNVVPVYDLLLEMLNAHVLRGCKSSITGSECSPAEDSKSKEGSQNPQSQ

SMILES	C3 expression in Hs578T-ERβ cells (C3 (ERβ target gene))	JAG1 repression in Hs578T-ERβ cells (JAG1 (ERβ target gene))	JAG1 repression compared to E2, DPN or 1 μM liquiritigenin (JAG1 (ERβ target gene))	ITGA6 expression in Hs578T-ERα cells at 1 μM (ITGA6 (ERα target gene))	ITGA6 expression in Hs578T-ERα cells (ITGA6 (ERα target gene))	luciferase induction in Hs578T-ERαLuc (in words) (ERα [3])	luciferase induction in Hs578T-ERβLuc (in words) (ERβ [5])	other results
O=C1C[C@@H](c2ccc(O)cc2)Oc2cc(O)ccc21 [Liquiritigenin, liquiritigenin]	capable of inducing C3 expression to a comparable level as E2	occurred to a similar degree	do not fully repress JAG1 expression	ITGA6 expression was induced	did not fully activate its expression	–	–	activation of ERα in transcriptional assays (ERα [1]): minimal activation of ERα
O=c1cc(-c2ccc(O)cc2)oc2cc(O[C@@H]3O[C@H](CO)[C@@H](O)[C@H](O)[C@H]3O)cc(O)c12 [Cosmosiin, apigenin 7-glucoside]	induced C3 expression at 1 μM, but not to the same extent as E2	occurred to a similar degree	do not fully repress JAG1 expression	ITGA6 expression was induced	–	only slightly activated luciferase reporter expression	induced luciferase expression to a much greater extent than E2	luciferase transcript level compared to E2 (FLuc reporter transcript): did not induce luciferase expression to a greater extent than E2; IC50 (ERα [2]): 15900 nM; IC50 (ERβ [4]; read-out: IC50 ERβ, unpublished data): 3300 nM; higher binding affinity for ERβ (ERβ [4]; unpublished data): 3 fold; ER dimer induction (BRET) (ERα/β and ERβ/β dimers): selectively induces ERα/β and ERβ/β dimers; luciferase induction with ICI 182,780 co-treatment or without Dox (ERβ [5]; data not shown): did not induce luciferase expression in Dox-treated cells co-treated with ICI 182,780 or cells not treated with Dox
C=Cc1cc(O)cc2nc(-c3ccc(O)c(F)c3)oc12 [ERB-041]	–	–	–	–	–	–	–	efficacy in rheumatoid arthritis trial [6]: did not improve arthritis symptoms; tolerability in rheumatoid arthritis trial [6]: well tolerated
CCCc1c(-c2ccc(O)cc2)nn(-c2ccc(O)cc2)c1-c1ccc(O)cc1 [PPT, propyl pyrazole triol]	slightly induced C3 expression compared to DMSO	had no effect on JAG1 repression	–	–	up-regulated	selectively activated luciferase expression in Hs578T-ERαLuc	could not induce luciferase expression to the same extent as E2	EC50 (ERα [3]): 0.016 nM; selectivity for ERα (EC50 comparison) (ERα [3]; Hs578T-ERαLuc vs Hs578T-ERβLuc): ~1000 fold; higher binding affinity for ERα compared to ERβ (ERα [7]): 400 fold; induction of estrogen responsive reporter, HEC-1 cells + ERβ (ERβ [8]): unable to induce an estrogen responsive reporter; EC50 (ERβ [5]): 26 nM; concentrations at which reporter is activated in Hs578T-ERβLuc (ERβ [5]): greater than 100 nM; induction of estrogen responsive reporter, HELN-ERα cells (ERα [9]): unable to induce an estrogen responsive reporter
C[C@]12CC[C@@H]3c4ccc(O)cc4CC[C@H]3[C@@H]1CC[C@@H]2O [E2, 17β-estradiol]	up-regulated in Hs578T-ERβ cells	occurred to a similar degree	–	–	up-regulated	–	–	induction of luciferase, HEK293 + ERβ (ERβ [10]): 15 fold; EC50 (T47D-KBLuc cells): ~0.003 nM
N#CC(Cc1ccc(O)cc1)c1ccc(O)cc1 (stereo not shown) [DPN, diarylpropionitrile]	capable of inducing C3 expression to a comparable level as E2	occurred to a similar degree	–	–	did not fully activate its expression	–	–	–
